Results: ChEMBL document CHEMBL1138962, “Exploration of a new type of antimalarial compounds based on febrifugine” (J Med Chem, 2006)
In brackets after ≈: the same amount, converted by molar mass.

How the values were obtained:
Plasmodium falciparum [1] = assay: Antimalarial activity against chloroquine-sensitive Plasmodium falciparum FCR3 by pLDH reporter assay; assay type: functional, organism-based
Outline: (§1)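 P. falciparum cultured in human A+ erythrocytes in RPMI-1640 (25 mM HEPES, hypoxanthine, gentamicin) with 10% human plasma, 37 °C, 93% N2/4% CO2/3% O2. Asynchronous parasites at 2.0% hematocrit, 0.5% parasitaemia. Compound added in water or 5% DMSO, 72 h at 37 °C. pLDH read-out: Malstat, then NBT/PES, formazan at 650 nm. EC50 from dose-response curve.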

Plasmodium falciparum [2] = assay: Antimalarial activity against chloroquine-resistant Plasmodium falciparum K1 by pLDH reporter assay; assay type: functional, organism-based; outline: as §1
L929 [3] = assay: Cytotoxicity against mouse L929 cells by MTT assay; assay type: functional, cell-based
Outline: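 MTT assay in mouse L929 cells (1.8 × 10⁴ cells/well) in RPMI-1640 with 10% FBS. Compound added in distilled water or 10% DMSO (added solution), then 48 h at 37 °C, 5% CO₂. MTT 4 h, formazan dissolved in DMSO, absorbance read at 570 and 655 nm. EC50 from dose-response curve.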

[4] = Therapeutic index; LD50 for ICR mice (Mus musculus)/ED50 against Plasmodium berghei NK65; conditions: read-out: Ratio LD50/ED50
Outline: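 Index is mouse LD50 (oral acute toxicity) divided by oral ED50 against P. berghei in mice. For ED50, a 4-day suppressive test was used. Male ICR mice (18-20 g) were inoculated iv with 10⁶ parasitized RBC. Compound was given po in 5% gum arabic 2 h post-infection, then once daily on days 1-3. Parasitaemia was read from tail-blood thin films on day 4.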

L929 [5] = assay: Selectivity for L929 cells over Plasmodium falciparum FCR3 as EC50 ratio; assay type: functional
Outline: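 Ratio of L929 EC50 to P. falciparum FCR-3 EC50. L929 EC50 by 48 h MTT assay. FCR-3 EC50 by pLDH assay: asynchronous parasites in human erythrocytes (2.0% hematocrit, 0.5% parasitaemia), RPMI with 10% human plasma. Incubated 72 h at 37 °C under 93% N₂/4% CO₂/3% O₂. Malstat/NBT-PES read-out at 650 nm; EC50 from dose-response curves.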

Plasmodium berghei = assay: Antimalarial activity against Plasmodium berghei NK65 infected ICR mice (Mus musculus) peroral dose; assay type: functional
Outline: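 P. berghei NK65 4-day suppressive test. Male ICR mice (18-20 g) infected i.v. with 10⁶ parasitized red cells. Compounds suspended in 5% gum arabic, given orally 2 h post-infection (Day 0), then once daily Days 1-3. Day 4 tail-vein blood, parasitaemia from thin blood films; ED50 from dose-response curve.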

[6] = Toxicity in po dosed ICR mouse; assay type: organism-based; conditions: in vivo
Outline: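 Acute toxicity in mice, compound given orally. LD50 determined.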

Compound | EC50 (Plasmodium falciparum [1]) [µg/mL] | EC50 (Plasmodium falciparum [2]) [µg/mL] | EC50 (L929 [3]) [µg/mL] | selectivity ratio [4] | Ratio EC50 (L929 [5]) | ED50 (Plasmodium berghei; Plasmodium berghei, NK65, po) [mg/kg] | LD50 [6] [mg/kg] | ED50 (Plasmodium berghei) [mg/kg]
O=C(C[C@H]1NCCC[C@@H]1O)Nc1nc(O)c2ccccc2n1 | > 1 | > 1 | > 100 |  |  |  |  | 
O=C(CN1CCCC(O)C1)Cn1cnc2ccccc2c1=O (stereo not drawn) | > 1 | > 1 | > 100 |  |  |  |  | 
O=C(COC1CCCNC1)Cn1cnc2ccccc2c1=O (stereo not drawn) | > 1 | > 1 | > 100 |  |  |  |  | 
O=c1c2ccccc2ncn1CCC[C@H]1NCCC[C@@H]1O | 0.0225 (≈ 0.0783 µM) | 0.0236 (≈ 0.0821 µM) | 4.45 (≈ 15.5 µM) | > 14 | 198 | 22.5 | > 320 | 
O=c1c2ccccc2ncn1CCCC[C@H]1NCCC[C@@H]1O | > 1 | > 1 | > 100 |  |  |  |  | 
O=c1c2ccccc2ncn1CC[C@H]1NCCC[C@@H]1O | > 1 | > 1 | > 100 |  |  |  |  | 
CC[C@H](O)[C@@H](CC(=O)Cn1cnc2ccccc2c1=O)NC | > 1 | > 1 | 6.44 (≈ 21.2 µM) |  | <6.44 |  |  | 
O=C(C[C@H]1NCCC[C@@H]1O)Cn1cnc2ccsc2c1=O (relative stereo) | 0.00306 (≈ 0.00996 µM) | 0.00319 (≈ 0.0104 µM) | 0.563 (≈ 1.83 µM) | 30 | 184 |  | 88 | 2.95
Cc1nc2ccccc2c(=O)n1CC(=O)C[C@H]1NCCC[C@@H]1O (relative stereo) | 0.116 (≈ 0.368 µM) | 0.19 (≈ 0.602 µM) | 15.6 (≈ 49.5 µM) |  | 134 |  |  | 
O=C(C[C@H]1NCCC[C@@H]1O)Cn1nnc2ccccc2c1=O (relative stereo) | 0.154 (≈ 0.509 µM) |  | 16.4 (≈ 54.2 µM) |  | 106 |  |  | 
O=C(C[C@H]1NCCC[C@@H]1O)Cn1ccc(=O)c2ccccc21 (relative stereo) | > 1 | > 1 | > 100 |  |  |  |  | 
O=C(C[C@H]1NCCC[C@@H]1O)Cn1cnc2ncnc-2c1O (relative stereo) | 0.506 (≈ 1.74 µM) | 0.943 (≈ 3.24 µM) | > 100 |  | >198 |  |  | 
O=C(C[C@H]1NCCC[C@@H]1O)Cn1cnc2ccc(F)cc2c1=O (relative stereo) | 0.00073 (≈ 0.00229 µM) | 0.000916 (≈ 0.00287 µM) | 0.079 (≈ 0.247 µM) |  | 108 |  | < 2.5 | 
O=C(C[C@@H]1NCCC[C@H]1O)Cn1cnc2ccccc2c1=O (single isomer, unassigned) [FEBRIFUGINE] | 0.00142 (≈ 0.00471 µM) | 0.0014 (≈ 0.00465 µM) | 0.167 (≈ 0.554 µM) | 17 | 118 | 0.41 | 7.1 | 
C[C@@H]1CC[C@H]2[C@@H](C)C(=O)O[C@@H]3O[C@@]4(C)CC[C@@H]1[C@]32OO4 [ARTEMISININ] | 0.0179 (≈ 0.0634 µM) | 0.0117 (≈ 0.0414 µM) | > 100 |  | >5590 |  |  | 
CCN(CC)CCCC(C)Nc1ccnc2cc(Cl)ccc12 (stereo not drawn) [CHLOROQUINE] | 0.0475 (≈ 0.148 µM) | 0.375 (≈ 1.17 µM) | 18.6 (≈ 58.1 µM) |  | 392 | 1.53 |  | 
